Experimental data: ChEMBL document CHEMBL4396876, “Antisulfatase, Osteogenic, and Anticancer Activities of Steroid Sulfatase Inhibitor EO-33 in Mice” (J Med Chem, 2019)

Assays:
[1] = Drug level in Balb/c mouse treated with 2-{[4-({(Furan-2-ylmethyl)[(5-methylthiophen-2-yl)-methyl]amino}methyl)phenyl]carbonyl}-1,2,3,4-tetrahydroisoquinolin-7-yl Sulfamate assessed as metabolite formation at 30 mg/kg, po administered via gavage as single dose using MC/EtOH formulation by LC-MS/MS analysis; format: ADME, organism-based; details: in vivo
Method in brief: (§1)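 Phenol metabolite EO-29 measured by LC-MS/MS in plasma of female Balb/c mice fasted 8 h, then given a single 30 mg/kg dose of the sulfamate in MC:EtOH (92:8), 0.1 mL, SC or by gavage. Sampled at 1, 3, 7, 12 and 24 h by cardiac puncture (2–3 mice/group).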

[2] = Drug level in Balb/c mouse treated with 2-{[4-({(Furan-2-ylmethyl)[(5-methylthiophen-2-yl)-methyl]amino}methyl)phenyl]carbonyl}-1,2,3,4-tetrahydroisoquinolin-7-yl Sulfamate assessed as metabolite formation at 30 mg/kg, sc administered as single dose using MC/EtOH formulation by LC-MS/MS analysis; format: ADME, organism-based; details: in vivo; method in brief: as §1
Mus musculus [3] = assay: Osteogenic activity in ovariectomized-induced C57BL/6 mouse model of osteoporosis assessed as recovery of tibia calcium content at 5 ug/kg, sc treated for 70 days by Triple Quad ICP-MS analysis relative to control; format: functional
Method in brief: (§2)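 Female C57BL/6 mice (63–70 days) ovariectomized under isoflurane; sham controls kept. 8/group, dosed SC in 0.1 mL MC:EtOH (92:8) for 70 days. Tibias excised and weighed (mg/g body weight). Calcium measured by ICP-MS after calcination at 600 °C for 6 h and HNO3 microwave digestion; expressed as mg/g tibia.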

Mus musculus [4] = assay: Osteogenic activity in ovariectomized-induced C57BL/6 mouse model of osteoporosis assessed as recovery of tibia weight at 5 ug/kg, sc treated for 70 days relative to control; format: functional; method in brief: as §2
Mus musculus [5] = assay: Estrogenic activity in ovariectomized-induced C57BL/6 mouse model of osteoporosis assessed as stimulation of uterus weight at 1 mg/kg, sc administered 6 days per week for 70 days measured post last dose by necropsy analysis; format: ADME, organism-based; details: in vivo
Mus musculus [6] = assay: Osteogenic activity in ovariectomized-induced C57BL/6 mouse model of osteoporosis assessed as recovery of tibia weight at 1 mg/kg, sc administered 6 days per week for 70 days relative to control; format: functional; method in brief: as §2
[7] = Hepatotoxicity in ovariectomized-induced C57BL/6 mouse model of osteoporosis assessed as effect on liver weight at 1 mg/kg, sc administered 6 days per week for 70 days measured post last dose by necropsy analysis; format: toxicity, organism-based; details: in vivo
[8] = Toxicity in ovariectomized-induced C57BL/6 mouse model of osteoporosis assessed as effect on body weight at 1 mg/kg, sc administered 6 days per week for 70 days measured post last dose; format: organism-based; details: in vivo
Method in brief: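 Female C57BL/6 mice, 63-70 days old, ovariectomized under isoflurane (sham-operated controls), randomized by weight into groups of 8. Treated SC in 0.1 mL MC:EtOH (92:8) over 70 days; sham and OVX controls received vehicle alone. Mice weighed at the end of the protocol before necropsy.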

Mus musculus [9] = assay: Osteogenic activity in ovariectomized-induced C57BL/6 mouse model of osteoporosis assessed as recovery of tibia calcium content at 1 mg/kg, sc administered 6 days per week for 70 days by Triple Quad ICP-MS analysis relative to control; format: functional; method in brief: as §2
Mus musculus [10] = assay: (§3) In vivo inhibition of STS in ovariectomized Balb/c mouse assessed as reduction in E1S-stimulated uterus weight at 5 mg/kg, sc administered once daily starting from day 2 to day 10 using MC/EtOH formulation and E1S addition on day 5 to 10 measured on day 11 relative to control; format: functional
Method in brief: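 Female Balb/c mice (15–20 g) ovariectomized under isoflurane, 5/group. Inhibitor given SC in 0.1 mL MC:EtOH (92:8) on days 2–10. E1S (2 µg/mouse, BID) or E1 (0.06 µg/mouse, ID) given SC on days 5–10. Vehicle controls included. Uterus dissected and weighed on day 11. Means ± SEM.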

Mus musculus [11] = assay: as §3, with “Ex” for “In”, “mouse liver homogenates” for “mouse”, “transformation of [3H]-E1S into [3H]-E1” for “E1S-stimulated uterus weight”, “11 by liquid scintillation counting method” for “11”; format: functional
Method in brief: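 Livers collected on day 11 from the OVX Balb/c uterotrophic protocol and homogenized in cold pH 7.4 phosphate buffer with protease inhibitors. 2000 g supernatant, 100 or 500 µg protein, incubated with [3H]-E1S/E1S (final 1 µM) in PBS for 2 h at 37 °C. Xylene extraction, then scintillation counting of both phases. Result given as % E1 formed. Triplicate.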

What does the source list for `Cc1ccc(CN(Cc2ccc(C(=O)N3CCc4ccc(O)cc4C3)cc2)Cc2ccco2)s1`?
Drug metabolism [1]: Metabolite_Detected; Drug metabolism [2]: Metabolite_Detected

Which Activity (Mus musculus [3]) does the source give for `C[C@]12CC[C@@H]3c4ccc(O)cc4CC[C@H]3[C@@H]1CC[C@@H]2O` [ESTRADIOL] here?
Its Activity is 100%.

And the Activity (Mus musculus [4])?
Its Activity is 100%.

For `O=C(c1ccc(OCCN2CCCCC2)cc1)c1c(-c2ccc(O)cc2)sc2cc(O)ccc12` [RALOXIFENE], which Activity (Mus musculus [5]) is on record?
Its Activity is “Toxic”.

And the Activity (Mus musculus [6])?
The Activity was 100%.

And the Activity [7]?
Its Activity is “Non-Toxic”.

And the Activity [8]?
The Activity was “Non-Toxic”.

What about the Activity (Mus musculus [9]) of the same compound?
The Activity was 100%.

For `COc1cc2c(cc1OS(N)(=O)=O)CC[C@@H]1[C@@H]2CC[C@@]2(C)[C@H]1CC[C@@]2(O)Cc1ccccc1`, which inhibition in vivo at 5 mg/kg (Mus musculus [10]) is on record?
The inhibition in vivo at 5 mg/kg was 71%.

What about the inhibition in vivo at 5 mg/kg (Mus musculus [11]) of the same compound?
The inhibition in vivo at 5 mg/kg was 100%.
